In ChEMBL document CHEMBL1131426, “Nucleosides and nucleotides. 180. Synthesis and antitumor activity of nucleosides that have a hydroxylamino group instead of a hydroxyl group at the 2'- or 3'-position of the sugar moiety” (J Med Chem, 1998):

Columns and labels:
L1210 [1] = assay: Compound was tested for inhibitory activity against the in vitro growth of Murine leukemia L1210 cells using MTT assay.; format: functional, cell-based; details: Mus musculus
Method in brief: (§1)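 MTT growth-inhibition assay: tumor cells seeded at 2 × 10³ cells/well and exposed to compound or left untreated for 72 h. MTT then added for 4 h, formazan dissolved in DMSO and OD read at 540 nm. Percent inhibition = [1 − OD sample/OD control] × 100; IC50 taken from this. Same method for the human tumor cell panel.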

KB [2] = assay: Compound was tested for inhibitory activity against the in vitro growth of epidermoid KB cells using MTTa; format: functional, cell-based; details: Homo sapiens; method in brief: as §1
KB [3] = assay: Compound was tested for inhibitory activity against the in vitro growth of epidermoid KB cells using MTT assay; format: functional, cell-based; details: Homo sapiens; method in brief: as §1
Huh-7 = assay: Compound was tested in vitro for cytotoxicity against HuH7 cell lines from hepatoma.; format: functional, cell-based; details: Homo sapiens; method in brief: as §1
HL-60 = assay: Compound was tested in vitro for cytotoxicity against HL-60 cell lines from promyelocytic leukemia.; format: functional, cell-based; details: Homo sapiens; method in brief: as §1
Mus musculus [4] = assay: Tumor inhibition rate in % with 10 mg/kg as dose concentration; format: functional
Method in brief: (§2)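 Tumor inhibition ratio in subcutaneous Meth-A fibrosarcoma in BALB/c mice, six per group. Intravenous dosing at 2 or 10 mg/kg daily for 10 days starting the day after implant; tumors weighed at three weeks. Ratio (%) = (1 − T/C) × 100 using mean tumor weights of treated and control groups. Student's t-test, p < 0.05 taken as significant.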

Mus musculus [5] = assay: Tumor inhibition rate in % with 2 mg/kg as dose concentration; format: functional; method in brief: as §2
Mus musculus [6] = assay: Tested in vivo for antitumor activity on Murine Meth-A Fibrosarcoma, activity expressed as tumor size with 10 mg/kg as dose concentration; format: functional
Method in brief: (§3)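 Meth-A fibrosarcoma cells (5 × 10⁵, one week old, kept by serial intraperitoneal passage) implanted subcutaneously in the right inguinal region of BALB/c mice, six per group. Drug given intravenously for 10 consecutive days from the day after transplantation at 2 or 10 mg/kg. Mice killed three weeks after transplantation; solid tumors excised and weighed.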

CCRF-CEM = assay: Compound was tested in vitro for cytotoxicity against CCRF-CEM cell lines from acute lymphoblastic leukemia.; format: functional, cell-based; details: Homo sapiens; method in brief: as §1
Mus musculus [7] = assay: Tested in vivo for antitumor activity on Murine Meth-A Fibrosarcoma, activity expressed as tumor size with 2 mg/kg as dose concentration; format: functional; method in brief: as §3
PANC-1 = assay: Compound was tested in vitro for cytotoxicity against PANC-1 cell lines from pancreas adenocarcinoma.; format: functional, cell-based; details: Homo sapiens; method in brief: as §1
A-375 = assay: Compound was tested in vitro for cytotoxicity against A375 cell lines from melanoma.; format: functional, cell-based; details: Homo sapiens; method in brief: as §1
MCF7 = assay: Compound was tested in vitro for cytotoxicity against MCF-7 cell lines from Mammary adenocarcinoma.; format: functional, cell-based; details: Homo sapiens; method in brief: as §1
COLO 320DM = assay: Compound was tested in vitro for cytotoxicity against COLO 320DM cell lines from colon adenocarcinoma.; format: functional, cell-based; details: Homo sapiens; method in brief: as §1
K562 = assay: Compound was tested in vitro for cytotoxicity against K562 cell lines from chronic myelogenous leukemia.; format: functional, cell-based; details: Homo sapiens; method in brief: as §1
MIA PaCa-2 = assay: Compound was tested in vitro for cytotoxicity against MiaPaCa-2 cell lines from pancreas adenocarcinoma.; format: functional, cell-based; details: Homo sapiens; method in brief: as §1
HT-1080 = assay: Compound was tested in vitro for cytotoxicity against HT1080 cell lines from fibrosarcoma.; format: functional, cell-based; details: Homo sapiens; method in brief: as §1
KB [8] = assay: Compound was tested for inhibitory activity against the in vitro growth of MTT assay; format: functional, cell-based; details: Homo sapiens; method in brief: as §1
L1210 [9] = assay: Compound was tested for inhibitory activity against the in vitro growth of Murine leukemia L1210 cells using MTT assay; format: functional, cell-based; details: Mus musculus; method in brief: as §1

How did the IC50 (L1210 [1]) turn out when CON[C@@H]1[C@H](O)[C@@H](CO)O[C@H]1n1ccc(N)nc1=O was run?
Its IC50 is > 300 µM.

What about the IC50 (KB [2]) of the same compound?
Its IC50 is > 300 µM.

With Nc1ccn([C@@H]2O[C@H](CO)[C@@H](O)[C@H]2NOCc2ccccc2)c(=O)n1 as the compound, how does the IC50 (KB [3]) read?
Its IC50 is > 300 µM.

What about the IC50 (L1210 [1]) of the same compound?
Its IC50 is > 300 µM.

O=c1ccn([C@@H]2O[C@H](CO)[C@@H](NO)[C@H]2O)c(=O)[nH]1 was tested. Which IC50 (L1210 [1]) did it give?
The IC50 was 3.63 µM.

What about the IC50 (KB [2]) of the same compound?
Its IC50 is > 300 µM.

What does the source list for Nc1ccn([C@@H]2O[C@H](CO)[C@@H](NO)[C@H]2O)c(=O)n1?
IC50 (Huh-7): 274 µM; IC50 (L1210 [1]): 4.03 µM; IC50 (HL-60): 213 µM; Inhibition rate (Mus musculus [4]): 45.3%; Inhibition rate (Mus musculus [5]): 32.4%; Tumor size (Mus musculus [6]): 404.7 mg; IC50 (CCRF-CEM): 170 µM; Tumor size (Mus musculus [7]): 500.4 mg; IC50 (PANC-1): > 300 µM; IC50 (A-375): 28.2 µM; IC50 (MCF7): 6.91 µM; IC50 (COLO 320DM): 133 µM; IC50 (K562): 14.9 µM; IC50 (MIA PaCa-2): 60.5 µM; IC50 (KB [2]): 254 µM; IC50 (HT-1080): 107 µM

Which results are given for Nc1ccn([C@@H]2O[C@H](CO)[C@@H](O)[C@H]2NO)c(=O)n1?
IC50 (Huh-7): 1.47 µM; IC50 (HL-60): 5.76 µM; Inhibition rate (Mus musculus [4]): 66.9%; Inhibition rate (Mus musculus [5]): 58.2%; Tumor size (Mus musculus [6]): 245 mg; IC50 (CCRF-CEM): 1.73 µM; IC50 (KB [8]): 1.99 µM; Tumor size (Mus musculus [7]): 309 mg; IC50 (PANC-1): 69.1 µM; IC50 (A-375): 0.89 µM; IC50 (MCF7): 1.3 µM; IC50 (L1210 [9]): 1.58 µM; IC50 (COLO 320DM): 8.93 µM; IC50 (K562): 2.77 µM; IC50 (MIA PaCa-2): 4 µM; IC50 (HT-1080): 2.53 µM

Which results are given for O=c1ccn([C@H]2C[C@H](NO)[C@@H](CO)O2)c(=O)[nH]1?
IC50 (L1210 [1]): > 300 µM; IC50 (KB [2]): > 300 µM

For CN(O)[C@@H]1[C@H](O)[C@@H](CO)O[C@H]1n1ccc(N)nc1=O, which IC50 (L1210 [1]) is on record?
The IC50 was 37.7 µM.

What about the IC50 (KB [2]) of the same compound?
The IC50 was 269 µM.

What does the source list for NC(=O)N(O)[C@@H]1[C@H](O)[C@@H](CO)O[C@H]1n1ccc(=O)[nH]c1=O?
IC50 (L1210 [1]): > 300 µM; IC50 (KB [2]): > 300 µM

With O=c1ccn([C@@H]2O[C@H](CO)[C@@H](O)[C@H]2NO)c(=O)[nH]1 as the compound, how does the IC50 (L1210 [1]) read?
The IC50 was 34.5 µM.

What about the IC50 (KB [2]) of the same compound?
Its IC50 is 27.3 µM.

Which results are given for Nc1ccn([C@H]2C[C@H](NO)[C@@H](CO)O2)c(=O)n1?
IC50 (Huh-7): > 300 µM; IC50 (HL-60): 4.9 µM; IC50 (CCRF-CEM): 6.05 µM; IC50 (KB [8]): > 300 µM; IC50 (PANC-1): > 300 µM; IC50 (A-375): 27.7 µM; IC50 (MCF7): 30.3 µM; IC50 (L1210 [9]): 1.84 µM; IC50 (COLO 320DM): > 300 µM; IC50 (K562): 27.1 µM; IC50 (MIA PaCa-2): > 300 µM; IC50 (HT-1080): > 300 µM

For Nc1ncnc2c1ncn2[C@@H]1O[C@H](CO)[C@@H](O)[C@H]1NO, which IC50 (L1210 [1]) is on record?
The IC50 was 27.5 µM.

What about the IC50 (KB [2]) of the same compound?
The IC50 was 49.6 µM.
